# Assay outcomes (PubChem)
# ABCB1 inh: blocks JC-1 efflux by human ABCB1 transporter; actives 0.067% (n = 190,000); AID 1326; P08183; inhibition, % at 6.6 µM; CCRF-Adr cells, flow cytometry; in the data active means inhibition above about 40%;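 further: 0% = vehicle and 100% = reference inhibitor; higher value means more JC-1 retained so stronger ABCB1 efflux block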
# Target sequence (P08183 whole entry, looked up): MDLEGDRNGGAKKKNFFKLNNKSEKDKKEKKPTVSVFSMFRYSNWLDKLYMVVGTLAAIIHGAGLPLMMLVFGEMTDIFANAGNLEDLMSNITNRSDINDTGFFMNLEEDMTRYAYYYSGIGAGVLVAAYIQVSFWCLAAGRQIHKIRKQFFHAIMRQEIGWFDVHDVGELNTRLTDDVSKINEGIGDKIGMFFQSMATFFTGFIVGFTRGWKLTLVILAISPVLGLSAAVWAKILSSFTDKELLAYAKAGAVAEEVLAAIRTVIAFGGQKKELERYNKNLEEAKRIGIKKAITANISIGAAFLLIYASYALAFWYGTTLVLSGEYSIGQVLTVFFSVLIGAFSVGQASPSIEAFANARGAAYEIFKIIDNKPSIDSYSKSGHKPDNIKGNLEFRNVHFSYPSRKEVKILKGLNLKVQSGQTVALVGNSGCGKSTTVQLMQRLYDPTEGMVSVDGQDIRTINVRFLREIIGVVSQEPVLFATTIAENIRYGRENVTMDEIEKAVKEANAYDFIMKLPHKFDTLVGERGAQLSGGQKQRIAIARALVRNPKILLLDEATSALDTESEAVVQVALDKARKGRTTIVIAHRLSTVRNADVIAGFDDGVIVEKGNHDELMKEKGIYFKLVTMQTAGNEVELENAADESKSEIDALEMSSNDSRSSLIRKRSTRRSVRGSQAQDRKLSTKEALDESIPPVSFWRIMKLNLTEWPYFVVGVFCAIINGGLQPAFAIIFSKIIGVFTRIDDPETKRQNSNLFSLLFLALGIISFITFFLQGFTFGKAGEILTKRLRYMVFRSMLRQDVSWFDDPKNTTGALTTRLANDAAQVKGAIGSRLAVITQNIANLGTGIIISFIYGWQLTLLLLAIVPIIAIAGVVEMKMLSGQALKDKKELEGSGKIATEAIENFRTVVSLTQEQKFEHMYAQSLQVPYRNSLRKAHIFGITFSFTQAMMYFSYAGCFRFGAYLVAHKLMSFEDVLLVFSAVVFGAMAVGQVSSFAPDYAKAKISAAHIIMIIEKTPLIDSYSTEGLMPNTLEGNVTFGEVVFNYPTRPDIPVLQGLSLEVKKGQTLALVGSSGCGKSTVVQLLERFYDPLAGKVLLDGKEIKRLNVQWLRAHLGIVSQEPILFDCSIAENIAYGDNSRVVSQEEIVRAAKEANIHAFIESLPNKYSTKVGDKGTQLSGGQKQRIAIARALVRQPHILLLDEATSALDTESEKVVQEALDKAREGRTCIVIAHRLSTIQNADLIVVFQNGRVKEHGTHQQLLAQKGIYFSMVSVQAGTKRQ
# MEKK2wt PB1 HTS: raises or lowers MEK5 binding to wildtype human MEKK2 PB1 domain; actives 1.1% (n = 290,000); binding response (% of control), % at 10 µM; bead flow cytometry, Alexa488-MEK5 binding to MEKK2 WT; actives lie on both sides; in the data active means binding response below about 67% or above about 130%
# MEKK3 PB1 HTS: MEKK3-MEK5 PB1 interaction, increase or decrease; bead-based flow cytometry, Alexa488-MEK5 binding to MEKK3; actives lie on both sides; 0 = blocked by unlabeled MEK5, 100 = vehicle; Q99759; actives 1.4% (n = 290,000); binding response (% of control), % at 10 µM;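 active means binding response more than 3 SD above or below the average of its plate-row segment, actives on both sides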;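 further: Alexa488 bead fluorescence after subtracting the streptavidin-only scavenger bead signal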
# MEKK2 mut-MEK5: signal of MEK5 binding to mutant human MEKK2 PB1 domain. bead flow cytometry, Alexa488-MEK5 binding to MEKK2 mutant. percent response, % at 10 µM. actives 0.35% (n = 290,000); in the data active means percent response above about 24%, passing the limit was not always enough
# ABCG2 inh: blocks JC-1 efflux by human ABCG2 transporter. Q9UNQ0. IgMXP3 cells, flow cytometry. inhibition, % at 6.6 µM. actives 0.1% (n = 190,000). AID 1325;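 active means inhibition above 80%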;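 further: 0% = DMSO and 100% = nicardipine control wells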
#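 System: two drug-resistant human cell lines, ABCG2 and ABCB1; controls: nicardipine high and DMSO low controls; times: 10 min exposure at 25 °C with rotation, no wash; detection: flow cytometry of retained JC-1 fluorescence; read-out basis: percent efflux inhibition, scaled nicardipine 100% to DMSO 0%; doses: one concentration, 6.6 µM final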
# Efflux pump inh: inhibitors of Candida antifungal efflux pumps expressed in yeast. S. cerevisiae Candida pump triplex, Nile Red efflux. inhibition, % at 10 µM. actives 0.44% (n = 330,000). AID 485275;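 active means plate passing quality check with inhibition over a set limit, or well fluorescence over plate mean plus 4 SD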;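 further: Nile Red retained in pooled yeast measured as flow cytometry median fluorescence; 0% = buffer negative control and 100% = Enniatin B positive control; higher means more Nile Red kept so more efflux inhibition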
# MEKK2wt confirm: raises or lowers MEK5 binding to wildtype human MEKK2, retest; shares compounds with MEKK3 PB1 HTS; bead flow cytometry, Alexa488-MEK5 binding to MEKK2 WT; actives lie on both sides; binding response (% of control), % at 10 µM; actives 2.4% (n = 5,900); AID 1892; in the data active means binding response below about 16% or above about 210%; inactive means in between
# MEKK2mut-MEK5: signal of MEK5 binding to mutant human MEKK2, retest | shares compounds with MEKK3 PB1 HTS | bead flow cytometry, Alexa488-MEK5 binding to MEKK2 mutant | percent response, % at 10 µM | actives 2% (n = 5,900); in the data active means percent response mostly above about 71%, no sharp cut-off; inactive means mostly below about 38%;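 further: higher means compound restores mutant binding toward wildtype level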
# MEKK3-MEK5 inh: confirmation of inhibitors of MEK5 binding to human MEKK3 | actives 1.8% (n = 5,900) | bead flow cytometry, Alexa488-MEK5 binding to MEKK3; stronger effect = lower value | binding response (% of control), % at 10 µM | shares compounds with MEKK3 PB1 HTS | AID 1894;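 active means binding response below 72% of control, or above a set upper limit, though filed actives all read lower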;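 further: 100% = DMSO only wells and 0% = binding blocked by excess unlabeled MEK5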
# * = called active by the depositor; / = no result shown; [ ] = another dose, or the depositor's remark. This is a sample that favours compounds with a hit; in the whole collection about 2.5% have one here.
SMILES,ABCB1 inh,MEKK2wt PB1 HTS,MEKK3 PB1 HTS,MEKK2 mut-MEK5,ABCG2 inh,Efflux pump inh,MEKK2wt confirm,MEKK2mut-MEK5,MEKK3-MEK5 inh
CS(=O)(=O)N1CCN(c2ccc([N+](=O)[O-])cc2F)CC1,0.8,79.0,75.0*[inhibitor],-16.0,2.6,-0.3,101.0,13.0,104.0
CN(C)c1ccc(/C=C(\Cl)c2nc3ccccc3s2)cc1,-0.7,105.0,124.0,0.0,-5.3,0.2,/,/,/
Cc1cccc2c(SCC(N)=O)nc(-c3ccccc3)nc12,/,107.0,103.0,3.0,/,0.0,/,/,/
Cc1cc(N/N=C2/CCCc3ccccc32)nc2ccccc12,2.4,160.0*,108.0,28.0,7.0,0.0,154.0,28.0,109.0
CCC(C)(C)NC(=O)c1ccc2c(c1)N(CC(=O)N1CCCC1)C(=O)C(C)(C)O2,/,101.0,108.0,10.0,/,-0.1,/,/,/
CCC(=O)N(C)CCc1cc2c(c(OC)c1/C=N/NC(=O)c1ccc(Br)cc1)OCO2,0.8,99.0,131.0*,0.0,3.7,0.1,67.0,-10.0,85.0
CCOC(=O)C(C)Sc1nc(=O)n2cc(C)ccc2n1 (stereo not drawn),0.2,54.0,45.0*[inhibitor],-15.0,2.3,0.0,117.0,7.0,103.0
CCOP(=O)(OCC)c1nc(-c2ccccc2Cl)oc1N1CCOCC1,0.3,102.0,104.0,-1.0,0.3,-0.1,/,/,/
CC1(/[N+]([O-])=C/c2ccc(F)cc2)CCCCC1=O (stereo not drawn),/,105.0,114.0,12.0,/,0.0,/,/,/
CSc1cccc(NC(=O)CN(C)S(=O)(=O)c2ccc(C)cc2)c1,0.8,101.0,101.0,3.0,37.9,0.2,/,/,/
CCN1C(=O)C(CC(=O)Nc2ccc(F)cc2)N(Cc2ccco2)C1=S (stereo not drawn),0.8,99.0,104.0,3.0,4.3,0.2,/,/,/
Cc1cc(C)n2c(SCC(=O)N(C)C3CCCCC3)nnc2n1,0.8,104.0,104.0,5.0,15.8,0.0,/,/,/
O=C1c2ccc([N+](=O)[O-])cc2C(=O)N1Cc1cccnc1,/,118.0,111.0,25.0*,/,-0.1,105.0,-2.0,106.0
CCOC(=O)C1(CC)Oc2ccccc2C(c2ccc(OC)cc2)=C1C(=O)OC (stereo not drawn),/,/,/,/,/,0.0,/,/,/
CCOC(=O)c1c(NC(=O)c2ccc(-n3cnnn3)cc2)sc2c1CCCC2,-3.1,97.0,94.0,-1.0,-3.9,/,/,/,/
CN(C)c1ccc2c3c(ccc(N(C)C)c13)C(=O)OC2,/,98.0,104.0,-2.0,/,-0.1,/,/,/
O=C(Nc1cc([N+](=O)[O-])ccc1F)C1CC1,0.5,102.0,130.0*,1.0,5.1,0.0,97.0,-13.0,100.0
COc1ccc(C2N(c3ccccc3)C(=S)N3CCCN23)cc1 (stereo not drawn),0.0,106.0,139.0*,1.0,0.1,3.3,96.0,0.0,101.0
CC(=O)c1cccc(NC(=O)C(=O)c2cn(CC(=O)N3CCCCC3)c3ccccc23)c1,0.1,99.0,107.0,-3.0,0.0,0.1,/,/,/
O=C(CSc1nc2cc(S(=O)(=O)N3CCOCC3)ccc2o1)NC1CCCc2ccccc21 (stereo not drawn),0.0,3.0*[inhibitor],2.0*[inhibitor],-21.0,-0.4,0.1,98.0,0.0,101.0
Cc1ccc(N(C(=O)CS(=O)CC(=O)Nc2ccc(F)cc2)C(C(=O)NC2CCCCC2)c2ccco2)cc1 (stereo not drawn),0.1,105.0,132.0*,0.0,-1.7,0.1,99.0,7.0,102.0
COC(=O)Cn1cc(C(=O)C2CC2)c2ccccc21,0.5,109.0,106.0,6.0,2.4,-0.1,/,/,/
Brc1ccc(Nc2ncnc3[nH]ncc23)cc1,/,68.0,73.0*[inhibitor],-30.0,/,-0.1,101.0,2.0,101.0
CCn1cc(/C=N/NC(=O)c2ccc3c(c2)OCO3)cn1,0.0,96.0,97.0,-2.0,1.9,0.3,/,/,/
OCC1CCCN(C(=S)Nc2ccc(Nc3ccccc3)cc2)C1 (stereo not drawn),0.8,101.0,98.0,3.0,11.9,-0.3,/,/,/
SMILES,ABCB1 inh,MEKK2wt PB1 HTS,MEKK3 PB1 HTS,MEKK2 mut-MEK5,ABCG2 inh,Efflux pump inh,MEKK2wt confirm,MEKK2mut-MEK5,MEKK3-MEK5 inh
COC(=O)CN(C#N)c1nc(C)cc(C)n1,0.5,112.0,133.0*,1.0,4.5,-0.1,102.0,-1.0,102.0
O=C(c1ccoc1)N1CCC2(CC1)Oc1ccc(Cl)cc1C(=O)C21CC(c2ccccc2)=NO1 (stereo not drawn),/,53.0,45.0*[inhibitor],2.0,/,0.0,99.0,-3.0,103.0
CCCCNc1c([N+](=O)[O-])cc(C(=O)O)cc1[N+](=O)[O-],1.1,107.0,138.0*,0.0,36.9,1.7,103.0,1.0,102.0
Cc1ccc(C(=O)N2CCN(S(=O)(=O)N3CCCCC3)CC2)cc1,/,104.0,101.0,3.0,/,0.5,/,/,/
Cc1cc(N/N=C/c2ccccc2)nc(NCc2ccccc2)n1,0.0,175.0*,107.0,32.0,0.2,0.1,153.0,31.0,111.0
CC(=O)Oc1ccc(C(=O)Nc2ccc(S(=O)(=O)N3CCOCC3)cc2)cc1,/,111.0,107.0,7.0,/,0.3,/,/,/
Cc1cccc(CN2CCN(C(=O)CCl)CC2)c1,0.3,89.0,100.0,2.0,1.8,0.2,/,/,/
COc1ccc(-c2nc(CN3CCN(c4cc(C)nc(C)c4)CC3)c(C)o2)c2ccccc12,0.3,158.0*,107.0,-6.0,13.6,0.1,161.0,26.0,106.0
O=C(NNC(=O)C1CC(c2cccnc2)=NO1)Nc1ccccc1F (stereo not drawn),0.0,31.0*,105.0,95.0*,2.5,-0.1,98.0,-1.0,97.0
COC(=O)c1[nH]c2cc(OC)ccc2c1NC(=O)CCN1CCSCC1,0.2,125.0,124.0*,7.0,1.0,0.4,98.0,2.0,100.0
